Values after ≈ are worked out from the molar mass of the structure shown.
What was measured:
[1] = Cytotoxicity against human THP1 cells upto 50 uM treated 3 times per week for 14 days by MTT assay; type: cell-based; settings: thp-1, 336 h
[2] = system: Staphylococcus aureus; assay: Bactericidal activity against methicillin-resistant Staphylococcus aureus isolate 1a assessed as reduction in colony counts at 32 ug/ml after 4 hrs by pour plate method (reference value: 6.14 +/- 0.456 log10CFU/ml); type: functional
[3] = system: Staphylococcus aureus; assay: Bactericidal activity against methicillin-resistant Staphylococcus aureus isolate 1a assessed as reduction in colony counts at 32 ug/ml after 8 hrs by pour plate method (reference value: 8.30 +/- 0.442 log10CFU/ml); type: functional
[4] = system: Staphylococcus aureus; assay: Bactericidal activity against methicillin-resistant Staphylococcus aureus isolate 1a assessed as reduction in colony counts at 32 ug/ml after 12 hrs by pour plate method (reference value: 10.12 +/- 0.428 log10CFU/ml); type: functional
[5] = system: Staphylococcus aureus; assay: Bactericidal activity against methicillin-resistant Staphylococcus aureus isolate 1a assessed as reduction in colony counts at 32 ug/ml after 16 hrs by pour plate method (reference value: 12.50 +/- 0.291 log10CFU/ml); type: functional
[6] = system: Staphylococcus aureus; assay: Bactericidal activity against methicillin-resistant Staphylococcus aureus isolate 1a assessed as reduction in colony counts at 32 ug/ml after 20 hrs by pour plate method (reference value: 12.73 +/- 0.223 log10CFU/ml); type: functional
[7] = system: Staphylococcus aureus; assay: Bactericidal activity against methicillin-resistant Staphylococcus aureus isolate 1a assessed as reduction in colony counts at 32 ug/ml after 24 hrs by pour plate method (reference value: 12.64 +/- 0.224 log10CFU/ml); type: functional
[8] = system: Staphylococcus aureus; assay: Antimicrobial activity against methicillin-resistant Staphylococcus aureus isolate 2a after 24 hrs by agar plate dilution method; type: functional
Procedure, shortened: (§1)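 Clinical MRSA isolates from axilla/nasal swabs, identified by mannitol salt agar, Gram stain and coagulase test. Agar plate dilution with compound series 0.03–128 µg/mL. Inoculum suspended in water to McFarland 0.5. Incubation 24 h at 37 °C. MIC read as the lowest level without white growth spots. Dilution series quality-controlled with S. aureus NCTC 6571.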

[9] = system: Staphylococcus aureus; assay: Antimicrobial activity against methicillin-resistant Staphylococcus aureus isolate 1a after 24 hrs by agar plate dilution method; type: functional; procedure, shortened: as §1
[10] = system: Staphylococcus aureus; assay: Antimicrobial activity against methicillin-resistant Staphylococcus aureus isolate 3a after 24 hrs by agar plate dilution method; type: functional; procedure, shortened: as §1
[11] = system: Staphylococcus aureus; assay: Antimicrobial activity against methicillin-resistant Staphylococcus aureus isolate 4a after 24 hrs by agar plate dilution method; type: functional; procedure, shortened: as §1
[12] = system: Staphylococcus aureus; assay: Antimicrobial activity against methicillin-resistant Staphylococcus aureus isolate 5a after 24 hrs by agar plate dilution method; type: functional
Procedure, shortened: (§2)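 Clinical MRSA isolates, from axilla/nasal swabs and identified by mannitol salt agar, Gram stain and coagulase test. […] Inoculum adjusted to McFarland 0.5 in water. Plates incubated 24 h at 37 °C and scored for growth spots. Dilution series quality-controlled with S. aureus NCTC 6571. Combination lines used a 1:1 mixture with oxacillin.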

[13] = system: Staphylococcus aureus; assay: Antimicrobial activity against methicillin-resistant Staphylococcus aureus isolate 6a after 24 hrs by agar plate dilution method; type: functional; procedure, shortened: as §2
[14] = system: Staphylococcus aureus; assay: Antimicrobial activity against methicillin-resistant Staphylococcus aureus isolate 7a after 24 hrs by agar plate dilution method; type: functional; procedure, shortened: as §2
[15] = system: Staphylococcus aureus; assay: Antimicrobial activity against methicillin-resistant Staphylococcus aureus isolate 8a after 24 hrs by agar plate dilution method; type: functional; procedure, shortened: as §2
[16] = system: Staphylococcus aureus; assay: Antimicrobial activity against methicillin-resistant Staphylococcus aureus isolate 9a after 24 hrs by agar plate dilution method; type: functional; procedure, shortened: as §2
[17] = system: Staphylococcus aureus; assay: Antimicrobial activity against methicillin-resistant Staphylococcus aureus isolate 10a after 24 hrs by agar plate dilution method; type: functional; procedure, shortened: as §1
[18] = system: Staphylococcus aureus; assay: Antimicrobial activity against methicillin-resistant Staphylococcus aureus isolate 11a after 24 hrs by agar plate dilution method; type: functional; procedure, shortened: as §1
[19] = system: Staphylococcus aureus; assay: Antimicrobial activity against methicillin-resistant Staphylococcus aureus isolate 12a after 24 hrs by agar plate dilution method; type: functional; procedure, shortened: as §1
[20] = system: Staphylococcus aureus; assay: Antimicrobial activity against methicillin-resistant Staphylococcus aureus isolate 13a after 24 hrs by agar plate dilution method; type: functional; procedure, shortened: as §1
[21] = system: Staphylococcus aureus; assay: Antimicrobial activity against methicillin-resistant Staphylococcus aureus isolate 14a after 24 hrs by agar plate dilution method; type: functional; procedure, shortened: as §1
[22] = system: Staphylococcus aureus; assay: Antimicrobial activity against methicillin-resistant Staphylococcus aureus isolate 15a after 24 hrs by agar plate dilution method; type: functional; procedure, shortened: as §1
[23] = system: Staphylococcus aureus; assay: Antimicrobial activity against methicillin-resistant Staphylococcus aureus isolate 16a after 24 hrs by agar plate dilution method; type: functional; procedure, shortened: as §1
[24] = system: Staphylococcus aureus; assay: Antimicrobial activity against methicillin-resistant Staphylococcus aureus isolate 17a after 24 hrs by agar plate dilution method; type: functional; procedure, shortened: as §1
[25] = system: Staphylococcus aureus; assay: Antimicrobial activity against methicillin-resistant Staphylococcus aureus isolate 18a after 24 hrs by agar plate dilution method; type: functional; procedure, shortened: as §1
[26] = system: Staphylococcus aureus; assay: Antimicrobial activity against methicillin-resistant Staphylococcus aureus isolate 19a after 24 hrs by agar plate dilution method; type: functional; procedure, shortened: as §1
[27] = system: Staphylococcus aureus; assay: Antimicrobial activity against methicillin-resistant Staphylococcus aureus isolate 20a after 24 hrs by agar plate dilution method; type: functional; procedure, shortened: as §1
[28] = system: Staphylococcus aureus; assay: Antimicrobial activity against methicillin-resistant Staphylococcus aureus isolate 21a after 24 hrs by agar plate dilution method; type: functional; procedure, shortened: as §1
[29] = system: Staphylococcus aureus; assay: Antimicrobial activity against methicillin-resistant Staphylococcus aureus isolate 22a after 24 hrs by agar plate dilution method; type: functional; procedure, shortened: as §1
[30] = system: Staphylococcus aureus; assay: Antimicrobial activity against methicillin-resistant Staphylococcus aureus isolate 23a after 24 hrs by agar plate dilution method; type: functional; procedure, shortened: as §1
[31] = system: Staphylococcus aureus; assay: Antimicrobial activity against methicillin-resistant Staphylococcus aureus isolate 24a after 24 hrs by agar plate dilution method; type: functional; procedure, shortened: as §1
[32] = system: Staphylococcus aureus; assay: Antimicrobial activity against methicillin-resistant Staphylococcus aureus isolate 25a after 24 hrs by agar plate dilution method; type: functional; procedure, shortened: as §1
[33] = system: Staphylococcus aureus; assay: Antimicrobial activity against methicillin-resistant Staphylococcus aureus isolate 26a after 24 hrs by agar plate dilution method; type: functional; procedure, shortened: as §1
[34] = system: Staphylococcus aureus; assay: Antimicrobial activity against methicillin-resistant Staphylococcus aureus isolate 27a after 24 hrs by agar plate dilution method; type: functional; procedure, shortened: as §1
[35] = system: Staphylococcus aureus; assay: Antimicrobial activity against methicillin-resistant Staphylococcus aureus isolate 28a after 24 hrs by agar plate dilution method; type: functional; procedure, shortened: as §1
[36] = system: Staphylococcus aureus; assay: Antimicrobial activity against methicillin-resistant Staphylococcus aureus isolate 29a after 24 hrs by agar plate dilution method; type: functional; procedure, shortened: as §1
[37] = system: Staphylococcus aureus; assay: Antimicrobial activity against methicillin-resistant Staphylococcus aureus isolate 30a after 24 hrs by agar plate dilution method; type: functional; procedure, shortened: as §1

## Cc1ccc(OCc2cn(CCn3c([N+](=O)[O-])cnc3C)nn2)cc1
[1]
  Activity: Non-toxic

## CCC(=O)OCc1cn(CCn2c([N+](=O)[O-])cnc2C)nn1
[1]
  Activity: Non-toxic

## Cc1ncc([N+](=O)[O-])n1CCn1cc(CNc2cccc(F)c2)nn1
[1]
  Activity: Non-toxic

## Cc1ncc([N+](=O)[O-])n1CCn1cc([Si](C)(C)C)nn1
[1]
  Activity: Non-toxic

## Cc1onc(-c2ccccc2)c1C(=O)N[C@@H]1C(=O)N2[C@@H]1SC(C)(C)[C@@H]2C(=O)O [OXACILLIN]
[2]
  Activity: 6.05 log10CFU/ml
[3]
  Activity: 7.62 log10CFU/ml
[4]
  Activity: 8.35 log10CFU/ml
[5]
  Activity: 11.2 log10CFU/ml
[6]
  Activity: 11.95 log10CFU/ml
[7]
  Activity: 12.34 log10CFU/ml
[8]
  MIC: > 128 µg/mL
[9]
  MIC: > 128 µg/mL
[10]
  MIC: > 128 µg/mL
[11]
  MIC: > 128 µg/mL
[12]
  MIC: > 128 µg/mL
[13]
  MIC: > 128 µg/mL
[14]
  MIC: > 128 µg/mL
[15]
  MIC: > 128 µg/mL
[16]
  MIC: > 128 µg/mL
[17]
  MIC: > 128 µg/mL
[18]
  MIC: > 128 µg/mL
[19]
  MIC: > 128 µg/mL
[20]
  MIC: > 128 µg/mL
[21]
  MIC: > 128 µg/mL
[22]
  MIC: > 128 µg/mL
[23]
  MIC: > 128 µg/mL
[24]
  MIC: > 128 µg/mL
[25]
  MIC: > 128 µg/mL
[26]
  MIC: > 128 µg/mL
[27]
  MIC: > 128 µg/mL
[28]
  MIC: 64 µg/mL (≈ 159 µM)
[29]
  MIC: 32 µg/mL (≈ 79.7 µM)
[30]
  MIC: 64 µg/mL (≈ 159 µM)
[31]
  MIC: 16 µg/mL (≈ 39.9 µM)
[32]
  MIC: 64 µg/mL (≈ 159 µM)
[33]
  MIC: 32 µg/mL (≈ 79.7 µM)
[34]
  MIC: 32 µg/mL (≈ 79.7 µM)
[35]
  MIC: 128 µg/mL (≈ 319 µM)
[36]
  MIC: 32 µg/mL (≈ 79.7 µM)
[37]
  MIC: 64 µg/mL (≈ 159 µM)

## Cc1ncc([N+](=O)[O-])n1CCn1cc(-c2ccccc2)nn1
[1]
  Activity: Non-toxic

## Cc1ncc([N+](=O)[O-])n1CCn1cc(COc2ccccc2C=O)nn1
[1]
  Activity: Non-toxic

## Cc1ncc([N+](=O)[O-])n1CCn1cc(CNc2ccccc2F)nn1
[1]
  Activity: Non-toxic

## Cc1ncc([N+](=O)[O-])n1CCn1cc(COc2ccc(Cl)cc2Cl)nn1
[1]
  Activity: Non-toxic

## Cc1ncc([N+](=O)[O-])n1CCn1cc(CNc2ccccn2)nn1
[1]
  Activity: Non-toxic

## Cc1ncc([N+](=O)[O-])n1CCn1cc(CNCCc2ccccc2)nn1
[1]
  Activity: Non-toxic

## Cc1ncc([N+](=O)[O-])n1CCn1cc(COc2ccc([N+](=O)[O-])cc2)nn1
[1]
  Activity: Non-toxic

## Cc1ncc([N+](=O)[O-])n1CCn1cc(COC2CCCCO2)nn1 (stereo unspecified)
[1]
  Activity: Non-toxic

## Cc1ncc([N+](=O)[O-])n1CCn1cc(CNc2cc(Cl)c(Cl)cc2Cl)nn1
[1]
  Activity: Non-toxic

## Cc1ncc([N+](=O)[O-])n1CCn1cc(COc2ccccc2Cl)nn1
[1]
  Activity: Non-toxic

## Cc1ncc([N+](=O)[O-])n1CCn1cc(CNc2ccccc2)nn1
[1]
  Activity: Non-toxic

## Cc1ncc([N+](=O)[O-])n1CCn1cc(CBr)nn1
[1]
  Activity: Non-toxic

## Cc1ncc([N+](=O)[O-])n1CCn1cc(COCc2ccccc2)nn1
[1]
  Activity: Non-toxic

## Cc1ncc([N+](=O)[O-])n1CCn1cc(CNc2cccc(Cl)c2Cl)nn1
[1]
  Activity: Non-toxic

## Cc1ncc([N+](=O)[O-])n1CCn1cc(COc2ccc(C(C)C)cc2)nn1
[1]
  Activity: Non-toxic

## Cc1ncc([N+](=O)[O-])n1CCn1cc(CNc2ccc(F)cc2)nn1
[1]
  Activity: Non-toxic

## Cc1ncc([N+](=O)[O-])n1CCn1cc(COc2ccc(C(C)(C)C)cc2)nn1
[1]
  Activity: Non-toxic

## Cc1ncc([N+](=O)[O-])n1CCn1cc(COc2cccc3ccccc23)nn1
[1]
  Activity: Non-toxic

## Cc1ncc([N+](=O)[O-])n1CCn1cc(COc2ccc(C=O)cc2)nn1
[1]
  Activity: Non-toxic

## Cc1ncc([N+](=O)[O-])n1CCn1cc(CNc2cccc(Cl)c2)nn1
[1]
  Activity: Non-toxic

## Cc1ncc([N+](=O)[O-])n1CCn1cc(C2(O)CCCCC2)nn1
[1]
  Activity: Non-toxic

## Cc1ccccc1OCc1cn(CCn2c([N+](=O)[O-])cnc2C)nn1
[1]
  Activity: Non-toxic

## Cc1ncc([N+](=O)[O-])n1CCn1cc(CNc2ccc(Br)cc2)nn1
[1]
  Activity: Non-toxic

## Cc1ncc([N+](=O)[O-])n1CCn1cc(CNc2ccccc2Cl)nn1
[1]
  Activity: Non-toxic

## Cc1ccccc1NCc1cn(CCn2c([N+](=O)[O-])cnc2C)nn1
[1]
  Activity: Non-toxic

## CCCc1cn(CCn2c([N+](=O)[O-])cnc2C)nn1
[1]
  Activity: Non-toxic

## Cc1ncc([N+](=O)[O-])n1CCn1cc(COc2ccccc2)nn1
[1]
  Activity: Non-toxic

## Cc1cccc(OCc2cn(CCn3c([N+](=O)[O-])cnc3C)nn2)c1C
[1]
  Activity: Non-toxic

## Cc1ncc([N+](=O)[O-])n1CCn1cc(COc2c(C(C)(C)C)cc(C(C)(C)C)cc2C(C)(C)C)nn1
[1]
  Activity: Non-toxic

## COc1cc(NCc2cn(CCn3c([N+](=O)[O-])cnc3C)nn2)cc(OC)c1
[1]
  Activity: Non-toxic

## Cc1ncc([N+](=O)[O-])n1CCO [METRONIDAZOLE]
[2]
  Activity: 5.91 log10CFU/ml
[3]
  Activity: 6.45 log10CFU/ml
[4]
  Activity: 8.01 log10CFU/ml
[5]
  Activity: 8.25 log10CFU/ml
[6]
  Activity: 8.14 log10CFU/ml
[7]
  Activity: 8.3 log10CFU/ml
